Measured values taken from ChEMBL document CHEMBL1275417, “Biological activities of novel gyrase inhibitors of the aminocoumarin class” (Antimicrob Agents Chemother, 2008).
Values after ≈ are worked out from the molar mass of the structure shown. Active and inactive are the calls of the source. The calls are words filed in the database; no cut-off is given here.

Columns and labels:
[1] = biological target: T1, Cell division inhibitor SulA (Escherichia coli K-12) (UniProt P0AFZ5); experiment: Inhibition of Escherichia coli K-12 DNA sulA expressed in Escherichia coli DC2 assessed as compound concentration required for => 4-fold induction of luxCDABE operon by reported gene assay
T1 sequence (whole entry): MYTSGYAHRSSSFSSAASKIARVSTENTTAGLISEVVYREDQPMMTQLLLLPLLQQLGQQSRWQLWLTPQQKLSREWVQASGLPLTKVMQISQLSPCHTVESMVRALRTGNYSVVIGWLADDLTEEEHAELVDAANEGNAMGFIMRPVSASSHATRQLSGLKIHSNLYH
How it was run: (§1)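 E. coli DC2 carrying a gyrA or sulA promoter–luxCDABE (Photorhabdus) fusion plasmid. Grown overnight at 37°C in LB with 2 μg/ml tetracycline, then diluted 1:100 in LB without tetracycline and precultured 1.5 h at 37°C. Compounds were added from DMSO stocks to 1% final DMSO and incubated 5 h at 37°C. Bioluminescence was divided by A595, and induction factor is the treated/untreated ratio. The value is the lowest test concentration giving ≥4-fold induction.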

[2] = biological target: DNA gyrase subunit A (Escherichia coli K-12) (UniProt P0AES4); experiment: Inhibition of Escherichia coli K-12 DNA gyrase A expressed in Escherichia coli DC2 assessed as compound concentration required for => 4-fold induction of luxCDABE operon by reported gene assay; how it was run: as §1
DNA gyrase subunit A (Escherichia coli K-12), sequence (P0AES4 whole entry): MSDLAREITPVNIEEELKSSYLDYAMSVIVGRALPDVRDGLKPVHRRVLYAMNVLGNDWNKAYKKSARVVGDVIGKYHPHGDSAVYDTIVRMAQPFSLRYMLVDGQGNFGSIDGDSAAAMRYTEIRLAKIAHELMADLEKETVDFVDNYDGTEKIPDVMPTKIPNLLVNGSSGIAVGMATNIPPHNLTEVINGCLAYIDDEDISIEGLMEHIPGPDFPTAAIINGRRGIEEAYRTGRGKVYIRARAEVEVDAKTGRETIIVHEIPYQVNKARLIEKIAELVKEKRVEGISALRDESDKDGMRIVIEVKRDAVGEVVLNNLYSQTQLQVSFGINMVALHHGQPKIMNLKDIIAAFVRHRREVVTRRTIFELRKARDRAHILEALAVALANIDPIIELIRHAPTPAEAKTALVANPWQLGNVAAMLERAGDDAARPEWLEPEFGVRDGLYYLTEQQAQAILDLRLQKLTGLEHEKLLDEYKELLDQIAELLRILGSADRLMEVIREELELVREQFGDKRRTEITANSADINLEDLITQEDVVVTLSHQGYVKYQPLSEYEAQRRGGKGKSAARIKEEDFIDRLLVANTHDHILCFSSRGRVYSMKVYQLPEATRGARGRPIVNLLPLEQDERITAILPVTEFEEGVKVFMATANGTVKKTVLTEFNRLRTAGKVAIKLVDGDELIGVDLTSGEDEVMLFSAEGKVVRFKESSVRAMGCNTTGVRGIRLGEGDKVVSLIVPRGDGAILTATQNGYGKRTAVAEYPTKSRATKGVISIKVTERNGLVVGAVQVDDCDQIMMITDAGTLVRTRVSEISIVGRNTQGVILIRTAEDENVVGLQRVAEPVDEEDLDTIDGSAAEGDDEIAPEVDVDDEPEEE

[3] = biological target: DNA gyrase subunit B (Escherichia coli, UniProt P0AES6); experiment: Inhibition of Escherichia coli JM109 DNA gyrase subunit B assessed as ATP hydrolysis by ATPase assay
[4] = biological target: DNA gyrase (Escherichia coli); experiment: Inhibition of Escherichia coli JM109 DNA gyrase assessed as DNA triple helix formation by supercoiling assay
[5] = system: Pseudomonas aeruginosa; experiment: Antibacterial activity against Pseudomonas aeruginosa K799/WT by broth microdilution method; format: functional
[6] = system: Escherichia coli; experiment: Antibacterial activity against Escherichia coli DC2 by broth microdilution method; format: functional
[7] = system: Escherichia coli; experiment: Antibacterial activity against Escherichia coli UB1005 by broth microdilution method; format: functional
[8] = system: Klebsiella pneumoniae; experiment: Antibacterial activity against Klebsiella pneumoniae ATCC 27736 by broth microdilution method; format: functional
[9] = system: Staphylococcus aureus; experiment: Antibacterial activity against Staphylococcus aureus ATCC 43300 by broth microdilution method; format: functional
[10] = system: Enterococcus faecium; experiment: Antibacterial activity against Enterococcus faecium ATCC 19434 by broth microdilution method; format: functional
[11] = system: Enterococcus faecalis; experiment: Antibacterial activity against Enterococcus faecalis ATCC 29212 by broth microdilution method; format: functional
[12] = system: Escherichia coli; experiment: Antibacterial activity against Escherichia coli ATCC 25922 by broth microdilution method; format: functional
[13] = system: Staphylococcus aureus; experiment: Antibacterial activity against Staphylococcus aureus 80CR5 by broth microdilution method; format: functional
[14] = system: Staphylococcus aureus; experiment: Antibacterial activity against Staphylococcus aureus ATCC 29213 by broth microdilution method; format: functional
[15] = system: Pseudomonas aeruginosa; experiment: Antibacterial activity against Pseudomonas aeruginosa ATCC 27853 by broth microdilution method; format: functional
[16] = system: Pseudomonas aeruginosa; experiment: Antibacterial activity against Pseudomonas aeruginosa K799/61 by broth microdilution method; format: functional
[17] = system: Streptococcus pneumoniae; experiment: Antibacterial activity against Streptococcus pneumoniae SL336-T by broth microdilution method; format: functional
[18] = system: Streptococcus pneumoniae; experiment: Antibacterial activity against Streptococcus pneumoniae ATCC 49619 by broth microdilution method; format: functional
[19] = system: Streptococcus pneumoniae; experiment: Antibacterial activity against Streptococcus pneumoniae TUPELO by broth microdilution method; format: functional

COc1cc(C(=O)Nc2c(O)c3ccc(O[C@@H]4OC(C)(C)[C@H](OC)[C@@H](O)[C@H]4O)c(C)c3oc2=O)ccc1O
Activity [1]: inactive | Activity [2]: inactive | IC50 [3]: > 10000 nM

CCCc1cc(C(=O)Nc2c(O)c3ccc(O[C@@H]4OC(C)(C)[C@H](OC)[C@@H](O)[C@H]4OC(=O)c4ccc(C)[nH]4)c(C)c3oc2=O)ccc1O
Activity [1]: 100 µM | IC50 [4]: 140 nM | Activity [2]: 25 µM | IC50 [3]: 758 nM

C=CCc1cc(C(=O)Nc2c(O)c3ccc(O[C@@H]4OC(C)(C)[C@H](OC)[C@@H](O)[C@H]4OC(=O)c4ccc(C)[nH]4)c(C)c3oc2=O)ccc1O
Activity [1]: 100 µM | IC50 [4]: 460 nM | Activity [2]: inactive | IC50 [3]: 2790 nM

CO[C@@H]1[C@@H](O)[C@@H](O)[C@H](Oc2ccc3c(O)c(NC(=O)/C=C/c4ccccc4)c(=O)oc3c2C)OC1(C)C
Activity [1]: inactive | Activity [2]: inactive | IC50 [3]: > 10000 nM

CO[C@@H]1[C@@H](OC(N)=O)[C@@H](O)[C@H](Oc2ccc3c(O)c(NC(=O)c4ccc(O)c(CC=C(C)C)c4)c(=O)oc3c2C)OC1(C)C [NOVOBIOCIN]
MIC [5]: > 32 µg/mL | MIC [6]: 4 µg/mL (≈ 6.53 µM) | MIC [7]: > 32 µg/mL | Activity [1]: 6.3 µM | MIC [8]: > 32 µg/mL | MIC [9]: 0.25 µg/mL (≈ 0.408 µM) | MIC [10]: > 32 µg/mL | MIC [11]: > 32 µg/mL | MIC [12]: > 32 µg/mL | MIC [13]: > 32 µg/mL | MIC [14]: 0.25 µg/mL (≈ 0.408 µM) | MIC [15]: > 32 µg/mL | MIC [16]: 1 µg/mL (≈ 1.63 µM) | MIC [17]: 2 µg/mL (≈ 3.26 µM) | MIC [18]: 1 µg/mL (≈ 1.63 µM) | MIC [19]: 2 µg/mL (≈ 3.26 µM) | Activity [2]: 3.1 µM

CO[C@@H]1[C@@H](OC(=O)c2ccc(C)[nH]2)[C@@H](O)[C@H](Oc2ccc3c(O)c(NC(=O)/C=C/c4ccc(O)c(Cl)c4)c(=O)oc3c2Cl)OC1(C)C
Activity [1]: 25 µM | IC50 [4]: 32 nM | Activity [2]: 25 µM | IC50 [3]: 137 nM

CO[C@@H]1[C@@H](OC(=O)c2ccc(C)[nH]2)[C@@H](O)[C@H](Oc2ccc3c(O)c(NC(=O)c4ccccc4)c(=O)oc3c2Cl)OC1(C)C
Activity [1]: 3.1 µM | IC50 [4]: < 5 nM | Activity [2]: 3.1 µM | IC50 [3]: 72 nM

CO[C@@H]1[C@@H](O)[C@@H](O)[C@H](Oc2ccc3c(O)c(NC(=O)c4ccccc4)c(=O)oc3c2C)OC1(C)C
Activity [1]: inactive | Activity [2]: inactive | IC50 [3]: > 10000 nM

CO[C@@H]1[C@@H](OC(=O)c2ccc(C)[nH]2)[C@@H](O)[C@H](Oc2ccc3c(O)c(NC(=O)c4ccccc4)c(=O)oc3c2)OC1(C)C
Activity [1]: 50 µM | IC50 [4]: 50 nM | Activity [2]: 50 µM | IC50 [3]: 219 nM

CCCc1cc(C(=O)Nc2c(O)c3ccc(O[C@@H]4OC(C)(C)[C@H](OC)[C@@H](O)[C@H]4O)c(C)c3oc2=O)ccc1O
Activity [1]: inactive | Activity [2]: 3.1 µM | IC50 [3]: > 10000 nM

CO[C@@H]1[C@@H](OC(=O)c2ccc(C)[nH]2)[C@@H](O)[C@H](Oc2ccc3c(O)c(NC(=O)c4ccc(O)c(CC=C(C)C)c4)c(=O)oc3c2Cl)OC1(C)C [CHLOROBIOCIN]
MIC [5]: 16 µg/mL (≈ 23 µM) | MIC [6]: 2 µg/mL (≈ 2.87 µM) | MIC [7]: > 32 µg/mL | Activity [1]: < 1 µM | MIC [8]: 16 µg/mL (≈ 23 µM) | MIC [9]: ≤ 0.06 µg/mL | MIC [10]: > 32 µg/mL | MIC [11]: 4 µg/mL (≈ 5.74 µM) | MIC [12]: 32 µg/mL (≈ 45.9 µM) | MIC [13]: 4 µg/mL (≈ 5.74 µM) | MIC [14]: ≤ 0.06 µg/mL | MIC [15]: 8 µg/mL (≈ 11.5 µM) | MIC [16]: ≤ 0.06 µg/mL | MIC [17]: 1 µg/mL (≈ 1.43 µM) | MIC [18]: 0.25 µg/mL (≈ 0.359 µM) | MIC [19]: 1 µg/mL (≈ 1.43 µM) | Activity [2]: 1.6 µM

CO[C@@H]1[C@@H](O)[C@@H](OC(=O)c2ccc(C)[nH]2)[C@H](Oc2ccc3c(O)c(NC(=O)c4ccccc4)c(=O)oc3c2Cl)OC1(C)C
Activity [1]: 50 µM | IC50 [4]: 110 nM | Activity [2]: > 100 µM | IC50 [3]: 297 nM

CO[C@@H]1[C@@H](OC(=O)c2ccc(C)[nH]2)[C@@H](O)[C@H](Oc2ccc3c(O)c(NC(=O)/C=C/c4ccc(O)c(Cl)c4)c(=O)oc3c2)OC1(C)C
Activity [1]: 50 µM | IC50 [4]: 280 nM | Activity [2]: 50 µM | IC50 [3]: 276 nM
